Source: ChEMBL document CHEMBL3779860, “A Designed Tryptophan- and Lysine/Arginine-Rich Antimicrobial Peptide with Therapeutic Potential for Clinical Antibiotic-Resistant Candida albicans Vaginitis” (J Med Chem, 2016)
Calls of active or inactive are those of the source. No cut-off for these calls is given here.

Tests used:
Candida albicans [1] = experiment: Antimicrobial activity against antibiotic resistant Candida albicans clinical isolate 08030809 in mouse vaginitis model assessed as decrease in colony count in lavage liquid of vagina at 50 ug administered as intravaginal instillation measured on day 11; assay type: functional
Candida albicans [2] = experiment: Antimicrobial activity against antibiotic resistant Candida albicans clinical isolate 08030809 assessed as clone count at MIC after 3 hrs by colony counting assay (reference value: 3687 +/- 543 CFU); assay type: functional
Candida albicans [3] = experiment: Antimicrobial activity against antibiotic resistant Candida albicans after 6 hrs by disc diffusion method in presence of human plasma; assay type: functional, organism-based
Outline: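 Peptide mixed with human plasma (final concentration 100 µM) at 37°C for up to 24 h. 10 µL aliquots were applied to C. albicans in Sabouraud medium with 0.7% agar. Inhibition zone diameters were read after 36 h.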

Candida albicans [4] = experiment: Antimicrobial activity against antibiotic resistant Candida albicans clinical isolate 08030102 after 16 hrs by broth dilution method; assay type: functional; conditions: isolate 08030102, 16 h
Outline: (§1)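 Broth microdilution in Sabouraud liquid medium. Samples are stocks in 0.9% NaCl, 10 µL added to 90 µL broth plus 100 µL of 2 × 10^5 CFU/mL yeast suspension. Incubated 16 h at 28°C, growth read by A600. MIC is the lowest concentration completely inhibiting growth; mean of three independent experiments.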

Candida albicans [5] = experiment: Antimicrobial activity against antibiotic resistant Candida albicans clinical isolate 08030809 assessed as clone count at MIC after 1 hr by colony counting assay (reference value: 228 +/- 23 CFU); assay type: functional
Candida albicans [6] = experiment: Antimicrobial activity against antibiotic resistant Candida albicans clinical isolate 08022821 after 16 hrs by broth dilution method; assay type: functional; conditions: isolate 08022821, 16 h; outline: as §1
Candida albicans [7] = experiment: Antimicrobial activity against antibiotic resistant Candida albicans clinical isolate 08030809 assessed as clone count at 10 times MIC after 10 mins by colony counting assay (reference value: 102 +/- 11 CFU); assay type: functional
[8] = Ratio of HC50 for human RBC to MIC for Candida albicans ATCC 2002
[9] = Induction of hemolysis in human RBC at 320 ug/mL after 30 mins; assay type: cell-based, Erythrocyte; conditions: red blood cells, read-out: Activity
Outline: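 Serial dilutions were incubated with human erythrocytes for 30 min at 37°C. Supernatant absorbance was read at 540 nm after centrifugation. Hemolysis is expressed as % of the 1% Triton X-100 lysis value, pooled from three independent experiments. The highest concentration tested was 320 µg/mL.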

Candida albicans [10] = experiment: Antimicrobial activity against antibiotic resistant Candida albicans clinical isolate 08022710 after 16 hrs by broth dilution method; assay type: functional; conditions: isolate 08022710, 16 h; outline: as §1
Candida albicans [11] = experiment: Antimicrobial activity against antibiotic resistant Candida albicans clinical isolate 08032821 compound treated in NaCl solution measured after 36 hrs by disc diffusion method; assay type: functional; conditions: isolate 08032821, 36 h
Outline: (§2)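 Salt-tolerance test: peptide at 2 mg/mL was prepared in sterile ddH2O, in 150 mM NaCl, or in PBS (150 mM NaCl, 2.7 mM KCl, 1.5 mM KH2PO4, 8 mM K2HPO4, pH 7.2). Anti-C. albicans activity was then assessed by inhibition zone on Sabouraud medium with 0.7% agar.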

Mus musculus [12] = experiment: Antiinflammatory activity in antibiotic resistant Candida albicans clinical isolate 08030809 induced mouse vaginitis model assessed as reduction in TNF-alpha secretion in vaginal tissue administered as intravaginal instillation measured on day 10 by ELISA; assay type: functional, organism-based; conditions: Vagina
Outline: (§3)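 Same estradiol-primed mouse model, infected intravaginally with C. albicans 08030809 and treated by intravaginal instillation (20 µL/mouse). Vaginal canals excised on day 10 of treatment and homogenised in 0.9% NaCl. Supernatant taken after 2,000 g for 15 min. TNF-α, IL-6, IL-1β and IL-10 measured by ELISA. Mean ± SE of three independent experiments; unpaired t-test versus vehicle.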

Candida albicans [13] = experiment: Antimicrobial activity against antibiotic resistant Candida albicans clinical isolate 08030809 in mouse vaginitis model assessed as decrease in colony count in lavage liquid of vagina at 20 ug administered as intravaginal instillation measured on day 6; assay type: functional
Candida albicans [14] = experiment: Antimicrobial activity against antibiotic resistant Candida albicans clinical isolate 08030401 after 16 hrs by broth dilution method; assay type: functional; conditions: isolate 08030401, 16 h; outline: as §1
Candida albicans [15] = experiment: Antimicrobial activity against antibiotic resistant Candida albicans clinical isolate 08030809 in mouse vaginitis model assessed as decrease in colony count in lavage liquid of vagina at 20 ug administered as intravaginal instillation measured on day 16; assay type: functional
Mus musculus [16] = experiment: (§4) Antiinflammatory activity in antibiotic resistant Candida albicans clinical isolate 08030809 induced mouse vaginitis model assessed as reduction in IL-1beta secretion in vaginal tissue at 50 ug administered as intravaginal instillation measured on day 10 by ELISA; assay type: functional, Vagina; outline: as §3
Candida albicans [17] = experiment: Antimicrobial activity against Candida albicans ATCC 2002 assessed as inhibition of yeast growth after 16 hrs by broth dilution method; assay type: functional; conditions: ATCC 2002, 16 h; outline: as §1
Mus musculus [18] = experiment: as §4, with “microabscess number” for “reduction in IL-1beta secretion”, “6” for “10”, “hematoxylin-eosin staining based microscopic method (reference value: 61)” for “ELISA”; assay type: functional, Vagina
Outline: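 Mice given weekly subcutaneous estradiol valerate (0.5 mg in 0.1 mL vegetable oil) 72 h before infection. Infected intravaginally with 20 µL of 10^7 CFU/mL C. albicans 08030809. Intravaginal instillation of 20 µL daily for 16 days. Vaginal canals excised after lavage, formalin-fixed, paraffin-embedded, HE-stained. Microabscesses counted per high-power field over 6 fields per section, three independent experiments.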

Candida albicans [19] = experiment: Antimicrobial activity against antibiotic resistant Candida albicans clinical isolate 08030809 assessed as clone count at 5 times MIC after 10 mins by colony counting assay (reference value: 102 +/- 11 CFU); assay type: functional
Candida albicans [20] = experiment: Antimicrobial activity against antibiotic resistant Candida albicans clinical isolate 08032710 compound treated in NaCl solution measured after 36 hrs by disc diffusion method; assay type: functional; conditions: isolate 08032710, 36 h; outline: as §2
Mus musculus [21] = experiment: Antiinflammatory activity in antibiotic resistant Candida albicans clinical isolate 08030809 induced mouse vaginitis model assessed as reduction in IL-1beta secretion in vaginal tissue at 20 ug administered as intravaginal instillation measured on day 10 by ELISA; assay type: functional, Vagina; outline: as §3
Candida albicans [22] = experiment: Effect on cell morphology in antibiotic resistant Candida albicans clinical isolate 08030809 assessed as cell swelling at MIC to 2.5 times MIC after 30 mins by scanning electron microscopy; assay type: functional, organism-based
Outline: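 Exponential-phase C. albicans 08030809 was washed in PBS and resuspended in Sabouraud medium. Cells were treated 30 min at 37°C alongside a vehicle control. They were then fixed in 2.5% glutaraldehyde (4°C, 2 h) and 1% osmium tetroxide, dehydrated through graded ethanol, freeze-dried from tert-butanol, gold-coated and imaged by SEM. Images are typical of three experiments.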

Mus musculus [23] = experiment: Antiinflammatory activity in antibiotic resistant Candida albicans clinical isolate 08030809 induced mouse vaginitis model assessed as reduction in IL-6 secretion in vaginal tissue at 20 ug administered as intravaginal instillation measured on day 10 by ELISA; assay type: functional, Vagina; outline: as §3
Candida albicans [24] = experiment: Antimicrobial activity against antibiotic resistant Candida albicans clinical isolate 08030809 assessed as clone count at 10 times MIC after 1 min by colony counting assay (reference value: 62 +/- 7 CFU); assay type: functional

H-VKRWKKWRWKWKKWV-NH2
inhibition (INH) (Candida albicans [1]): 66%
Activity (Candida albicans [2]): 0 CFU
Activity (Candida albicans [3]): Active
MIC (Candida albicans [4]): 3.13 µg/mL
Activity (Candida albicans [5]): 0 CFU
MIC (Candida albicans [6]): 3.13 µg/mL
Activity (Candida albicans [7]): 4 CFU
Ratio [8]: 542
hemolysis at 0.5 h, 320 ug/mL [9]: 3.1%
MIC (Candida albicans [10]): 4.69 µg/mL
MIC (Candida albicans [11]): 2.65 µg/mL
Activity (Mus musculus [12]): Dose-dependent effect
inhibition (INH) (Candida albicans [13]): 22%
MIC (Candida albicans [14]): 4.69 µg/mL
inhibition (INH) (Candida albicans [15]): 71%
inhibition (INH) (Mus musculus [16]): 63%
MIC (Candida albicans [17]): 0.59 µg/mL
Activity (Mus musculus [18]): 7
Activity (Candida albicans [19]): 9 CFU
MIC (Candida albicans [20]): 2.79 µg/mL
inhibition (INH) (Mus musculus [21]): 44%
Activity (Candida albicans [22]): Active
inhibition (INH) (Mus musculus [23]): 46%
Activity (Candida albicans [24]): 6 CFU
